Assay results taken from ChEMBL document CHEMBL4138260, “Novel Naphthalimide Aminothiazoles as Potential Multitargeting Antimicrobial Agents” (ACS Med Chem Lett, 2017).
In brackets after ≈: the same amount, converted by molar mass. Activity calls are given as the source filed them. The calls are words filed in the database; no cut-off is given here.

What was measured:
[1] = tested on: Acinetobacter baumannii; assay: Antimicrobial activity against Acinetobacter baumannii after 24 hrs by two fold serial dilution method; format: functional
Method in brief: (§1)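 MIC determined in vitro by two-fold serial dilution, following the procedure recommended by the Clinical and Laboratory Standards Institute (CLSI).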

[2] = tested on: Pseudomonas aeruginosa; assay: Antimicrobial activity against Pseudomonas aeruginosa ATCC 27853 after 24 hrs by two fold serial dilution method; format: functional
Method in brief: (§2)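 MICs by CLSI-recommended two-fold serial broth dilution against the listed bacterial strains.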

[3] = tested on: Staphylococcus aureus; assay: Antimicrobial activity against Staphylococcus aureus ATCC 25923 after 24 hrs by two fold serial dilution method; format: functional; method in brief: as §2
[4] = tested on: Klebsiella pneumoniae; assay: Antimicrobial activity against Klebsiella pneumoniae after 24 hrs by two fold serial dilution method; format: functional, organism-based; method in brief: as §1
[5] = tested on: Staphylococcus aureus; assay: Antimicrobial activity against Staphylococcus aureus ATCC 29213 after 24 hrs by two fold serial dilution method; format: functional; method in brief: as §2
[6] = tested on: Enterococcus faecalis; assay: Antimicrobial activity against Enterococcus faecalis after 24 hrs by two fold serial dilution method; format: functional, organism-based; method in brief: as §1
[7] = tested on: Pseudomonas aeruginosa; assay: Antimicrobial activity against Pseudomonas aeruginosa after 24 hrs by two fold serial dilution method; format: functional; method in brief: as §2
[8] = tested on: Staphylococcus aureus; assay: Antimicrobial activity against Staphylococcus aureus after 24 hrs by two fold serial dilution method; format: functional, organism-based; method in brief: as §1
[9] = tested on: Staphylococcus aureus; assay: Antimicrobial activity against methicillin-resistant Staphylococcus aureus after 24 hrs by two fold serial dilution method; format: functional; method in brief: as §2
[10] = tested on: Escherichia coli; assay: Antimicrobial activity against Escherichia coli after 24 hrs by two fold serial dilution method; format: functional; method in brief: as §2
[11] = tested on: Escherichia coli; assay: Antimicrobial activity against Escherichia coli ATCC 25922 after 24 hrs by two fold serial dilution method; format: functional; settings: for MIC: ATCC 25922, 24 h; method in brief: as §2
[12] = tested on: Escherichia coli; assay: Potency index, ratio of chloromycin MIC to compound MIC against Escherichia coli ATCC 25922; format: functional
[13] = tested on: Staphylococcus aureus; assay: Membrane permeabilization of methicillin-resistant Staphylococcus aureus cytoplasmic membrane at 12 times MIC after 60 mins by propidium iodide staining based fluorescence assay; format: functional, organism-based
Method in brief: (§3)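 Cytoplasmic membrane permeabilization of MRSA or E. coli with propidium iodide. Fluorescence intensity of the compound/PI-treated bacterial mixtures was followed over time up to steady state, with two control groups run in parallel.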

[14] = tested on: Staphylococcus aureus; assay: Antimicrobial activity against methicillin-resistant Staphylococcus aureus measured every 24 hrs post passages for 16 days; format: functional, organism-based
Method in brief: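 Resistance-development study in MRSA, with MIC re-measured over serial passages. Norfloxacin and chloromycin were run alongside as reference drugs.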

[15] = target: Albumin (Homo sapiens, UniProt P02768); assay: Binding affinity to human serum albumin by UV-visible absorption spectroscopy; format: ADME; settings: isolated protein
Albumin, sequence (P02768 whole entry): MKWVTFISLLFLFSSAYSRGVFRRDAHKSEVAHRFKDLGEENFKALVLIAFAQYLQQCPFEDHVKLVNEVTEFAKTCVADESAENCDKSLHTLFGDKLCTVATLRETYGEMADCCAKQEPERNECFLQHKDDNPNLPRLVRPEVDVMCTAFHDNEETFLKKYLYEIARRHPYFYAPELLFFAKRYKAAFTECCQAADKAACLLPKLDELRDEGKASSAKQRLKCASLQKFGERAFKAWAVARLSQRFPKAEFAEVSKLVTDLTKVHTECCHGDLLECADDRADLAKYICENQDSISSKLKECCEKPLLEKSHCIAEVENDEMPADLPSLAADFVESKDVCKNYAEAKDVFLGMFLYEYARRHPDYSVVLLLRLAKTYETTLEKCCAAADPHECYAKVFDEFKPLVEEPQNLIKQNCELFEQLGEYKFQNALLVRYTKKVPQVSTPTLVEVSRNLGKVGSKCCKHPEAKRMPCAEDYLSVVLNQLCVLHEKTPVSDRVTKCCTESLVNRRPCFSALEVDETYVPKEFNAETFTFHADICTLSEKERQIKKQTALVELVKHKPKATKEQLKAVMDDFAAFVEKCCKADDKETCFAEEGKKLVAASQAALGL

[16] = tested on: Escherichia coli; assay: Potency index, ratio of norfloxacin MIC to compound MIC against Escherichia coli ATCC 25922; format: functional
[17] = tested on: DNA; assay: Induction of methicillin-resistant Staphylococcus aureus DNA intercalation assessed as compound-DNA complex formation incubated for 1 hr by UV-visible absorption spectroscopy; format: nucleic-acid assay
[18] = Cytotoxicity against […] RAW264.7 cells assessed as cell viability at 128 ug/ml after 24 hrs by MTT assay; format: cell-based; settings: read-out: Activity
Method in brief: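 Cytotoxicity in […] RAW 264.7 macrophages by MTT assay at concentrations up to 128 μg/mL. Read-out was percent cell viability.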

[19] = tested on: Staphylococcus aureus; assay: Bactericidal activity against methicillin-resistant Staphylococcus aureus assessed as log reduction in bacterial count at 4 times MIC measured up to 7 hrs by time kill assay; format: functional
Method in brief: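 Time-kill kinetics against MRSA with the compound at 4 × MIC. Viable bacteria were counted over time as log CFU/mL.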

[20] = tested on: Escherichia coli; assay: Membrane permeabilization of Escherichia coli cytoplasmic membrane at 12 times MIC after 60 mins by propidium iodide staining based fluorescence assay; format: functional, organism-based; method in brief: as §3
[21] = tested on: Acinetobacter baumannii; assay: Potency index, ratio of chloromycin MIC to compound MIC against Acinetobacter baumannii; format: functional

Row | Compound | Activity [1] | Activity [2] | Activity [3] | Activity [4] | Activity [5] | Activity [6] | Activity [7] | Activity [8] | Activity [9] | Activity [10] | Activity [11] | also measured
1 | O=C1c2cccc3c(Br)ccc(c23)C(=O)N1Nc1nccs1 | Active | Active | Active | Active | Active | Active | Active | Active | Active | Active | Active | 
2 | CCn1cc(C(=O)O)c(=O)c2cc(F)c(N3CCNCC3)cc21 [NORFLOXACIN] |  |  |  |  |  |  |  |  |  |  |  | MIC [1]: 8 µg/mL (≈ 25.1 µM); MIC [11]: 8 µg/mL (≈ 25.1 µM)
3 | CCCCCCCCCCCCCCCCN1CCN(c2ccc3c4c(cccc24)C(=O)N(Nc2nccs2)C3=O)CC1 | inactive | inactive | inactive | inactive | inactive | inactive | inactive | inactive | inactive | inactive | inactive | 
4 | O=C1c2cccc3c(N4CCNCC4)ccc(c23)C(=O)N1Nc1nccs1 | inactive |  |  |  |  |  |  |  |  |  |  | Ratio [12]: 4; MIC ([2]; ATCC 27853, 24 h): 4 to 16 µg/mL (≈ 10.5 to 42.2 µM); MIC ([3]; ATCC 25923, 24 h): 4 µg/mL (≈ 10.5 µM); Activity [13]: Active; Activity [14]: Active; Activity [15]: Active; Ratio [16]: 2; MIC ([5]; ATCC 29213, 24 h): 2 µg/mL (≈ 5.27 µM); MIC [7]: 4 to 16 µg/mL (≈ 10.5 to 42.2 µM); Activity [17]: Active; MIC [9]: 4 µg/mL (≈ 10.5 µM); MIC [10]: 4 to 16 µg/mL (≈ 10.5 to 42.2 µM); MIC [11]: 4 to 16 µg/mL (≈ 10.5 to 42.2 µM); viability at 24 h, 128 ug/ml [18]: 80.1%; Activity [19]: >3 CFU/ml; Activity [20]: Active
5 | CCCCCCCCCCCCN1CCN(c2ccc3c4c(cccc24)C(=O)N(Nc2nccs2)C3=O)CC1 | inactive | inactive | inactive | inactive | inactive | inactive | inactive | inactive | inactive | inactive | inactive | 
6 | CCCCCCCCCCN1CCN(c2ccc3c4c(cccc24)C(=O)N(Nc2nccs2)C3=O)CC1 | inactive | inactive | inactive | inactive | inactive | inactive | inactive | inactive | inactive | inactive | inactive | 
7 | O=C1c2cccc3c(N4CCOCC4)ccc(c23)C(=O)N1Nc1nccs1 |  |  |  |  |  |  |  |  |  |  |  | MIC [1]: 8 µg/mL (≈ 21 µM); Ratio [21]: 2
